Experimental data collected from several papers.
Lines come from different studies, so protocols differ.
Target: Testis-specific serine/threonine-protein kinase 1 (TSSK1B, Homo sapiens, UniProt Q9BXA7)
Residues used in one study (Q9BXA7 1-367): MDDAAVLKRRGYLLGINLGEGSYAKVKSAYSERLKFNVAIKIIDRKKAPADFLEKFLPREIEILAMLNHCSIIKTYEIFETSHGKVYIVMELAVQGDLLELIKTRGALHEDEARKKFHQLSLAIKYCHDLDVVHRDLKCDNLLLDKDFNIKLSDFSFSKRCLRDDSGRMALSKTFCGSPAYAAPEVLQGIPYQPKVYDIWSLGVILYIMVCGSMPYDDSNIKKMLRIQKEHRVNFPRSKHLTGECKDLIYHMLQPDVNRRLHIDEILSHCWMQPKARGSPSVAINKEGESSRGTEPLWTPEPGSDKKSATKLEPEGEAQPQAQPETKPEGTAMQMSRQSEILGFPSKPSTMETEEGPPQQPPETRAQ

| SMILES | test | conditions | quantity | result |
| --- | --- | --- | --- | --- |
| COc1cc(-c2cn(C3CCc4c(F)cccc4N(CC(F)(F)F)C3=O)nn2)ccc1-n1cnc(C)c1 (centres unmarked) | cell-free assay, competition with immobilised ligand | 1 µM | remaining binding | 100% |
| Cc1ccc(Nc2nccc(N(C)c3ccc4c(C)n(C)nc4c3)n2)cc1S(N)(=O)=O | enzyme activity, inhibitor | 0.3 µM | inhibition | -1% |
| O=C(Nc1cnn(-c2csc(C(=O)NC3COC3)c2)c1)Nc1ccccc1Cl | enzyme activity, inhibitor | 5 µM | remaining activity | 102% |
| COc1ccc2c(O[C@@H]3C[C@H]4C(=O)N[C@]5(C(=O)O)CC5/C=C\CCCCC[C@H](NC(=O)OC5CCCC5)C(=O)N4C3)cc(-c3csc(NC(=O)C(C)C)n3)nc2c1C (some centres unmarked) | cell-free assay, competition with immobilised ligand | 1 µM | remaining binding | 70% |
| CCCOc1ccc(OC)c(F)c1C(=O)c1ccc(C(=O)N[C@@H]2CNC[C@H]2NC(=O)c2ccc3[nH]ncc3c2)cc1 | enzyme activity, inhibitor | 10 µM | remaining activity | 70% |
| COc1cc2ncnc(Nc3ccc(Oc4ccccc4)cc3C)c2cc1OC | enzyme activity, inhibitor | 1 µM | inhibition | 2% |
| COc1cc(Nc2cnc(C#N)c(O[C@H](C)CN(C)C)n2)ncc1-c1cnn(C)c1 | enzyme activity, inhibitor, radiometric | 1 µM | remaining activity | 72% |
| CNC(=O)c1cc(Oc2ccc(NC(=O)Nc3ccc(Cl)c(C(F)(F)F)c3)cc2)ccn1 | enzyme activity, inhibitor | 10 µM | inhibition | 2% |
| CCOCCn1cc(C(=O)Nc2ccc(-n3nc(-c4cccnc4)cc3C(F)(F)F)cn2)ccc1=O | cell-free assay, competition with immobilised ligand | 1 µM | remaining binding | 100% |
| N#CCCc1ccc2c(c1)-c1[nH]c3ccc([N+](=O)[O-])cc3c1CC(=O)N2 | cell-free assay | 0.5 µM | remaining signal | 59.2% |
| CN1CC(Oc2cnc(C#N)cc2-c2ccn3nc(NC(=O)C4CC4)cc3c2)C1 | enzyme activity, inhibitor | 1 µM | inhibition | 9% |
| COc1cc(Cl)c(C(=O)N[C@@H](CN[C@H]2CC[C@@H](N)CC2)Cc2ccc(C#N)cc2)cc1-c1ccc(CN[C@H](C)c2ccc(C)cc2)o1 | enzyme activity, inhibitor | 1 µM | remaining activity | 101% |
| CC(=O)C1=C(C)N(c2cccc(C(F)(F)F)c2)C(=O)N[C@@H]1c1ccc(C#N)nc1 | cell-free assay, competition with immobilised ligand | 1 µM | remaining binding | 100% |
| Cc1cnc(NC2CCOCC2)nc1-n1cnc(C(=O)NC(CN)c2cc(F)cc(Cl)c2)c1 (centres unmarked) | enzyme activity, inhibitor, radiometric | 1 µM | remaining activity | 55% |
| CS(=O)(=O)N1CCCC(NC(=O)[C@H](CCC2CCCCC2)NC(=O)c2ccc(CNC(=O)c3cnc4ccccn34)cc2)C1 (some centres unmarked) | cell-free assay, competition with immobilised ligand | 0.1 µM | remaining binding | 94% |
| CC(C)(C)c1nc(-c2cccc(NS(=O)(=O)c3c(F)cccc3F)c2F)c(-c2ccnc(N)n2)s1 | enzyme activity, inhibitor, radiometric | 1 µM | remaining activity | 84% |
| C[C@H](c1cccc(C#N)c1)n1cc(Cl)cc(C(N)=O)c1=N | cell-free assay, competition with immobilised ligand | 1 µM | remaining binding | 96% |
| CN(C)C1CCN(CC#Cc2nn(C3CCCC3)c3nc(NCc4ccccc4)ncc23)C1 (centres unmarked) | enzyme activity, inhibitor, FRET | 0.1 µM | inhibition | 4% |
| Cc1nc(N2CC[C@@H](O)C2)ncc1-c1cc(C(F)(F)F)cc2[nH]ncc12 | binding, competition with immobilised ligand | 1 µM | remaining binding | 98% |
| Nc1ncnc2occ(-c3ccc(NC(=O)Nc4cc(C(F)(F)F)ccc4F)cc3)c12 | cell-free assay, inhibitor | 20 µM | remaining signal | 52% |
| Cc1ccc(NC(=O)c2ccc(CN3CCN(C)CC3)cc2)cc1Nc1nc(-c2cccnc2)cs1 | cell-free assay | 0.5 µM | remaining signal | 100% |
| CCN(CC)CCNC(=O)c1c(C)[nH]c(/C=C2\C(=O)Nc3ccc(F)cc32)c1C | enzyme activity, inhibitor | 0.3 µM | inhibition | -1% |
| CCN(CC)c1ccc(C2=NNC(=O)CC2C)cc1[N+](=O)[O-] (centres unmarked) | enzyme activity, inhibitor | 10 µM | remaining activity | 96% |
